According to ChEMBL document CHEMBL5303300, “EUbOPEN Chemogenomics Library - Multiplex” (2023):
“And” between values parts separate entries of the source, which are not always exact repeats. Equal values may be shown once.

System: U2OS
Experiment: Multiplex assay against U2OS
Assay type: toxicity, cell-based
Conditions: human, number of replicates 2
How it was run: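 Values for tubulin, mitochondrial-mass and membrane-permeability phenotypes are per cents of cells with healthy nuclei. These cells were identified by CellPathfinder machine-learning gating of live cells that had been stained at seeding with Hoechst33342, BioTracker Green Microtubule Cytoskeleton Dye, MitoTracker Red and Annexin V Alexa Fluor 680 and imaged on a CQ1 microscope at 37°C and 5% CO2 after compound addition. The gating first set Hoechst high-intensity objects apart from normal cells, then split normal cells into healthy, pyknosed or fragmented nuclei, and pyknosed cells into mitotic or apoptotic.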

[1] = 12 h, 1 µM, compound concentration 1 uM
[2] = 12 h, 10 µM, compound concentration 10 uM
[3] = 24 h, 1 µM, compound concentration 1 uM
[4] = 24 h, 10 µM, compound concentration 10 uM
[5] = 48 h, 1 µM, compound concentration 1 uM
[6] = 48 h, 10 µM, compound concentration 10 uM

## Cc1cc(NC(=O)c2cccc(NC(=O)/C=C/CN(C)C)c2)ccc1Nc1nccc(-c2cccnc2)n1
[1]
  Population Apoptotic (%): 100% and 77%
  Population Healthy Nuclei (%): 55% and 82%
  Population Hoechst High Intensity Objects (%): 0%
  Population Membrane Permeable-Phenotype (%): 0%
  Population Mitochondria Different-Phenotype (%): 4% and 0%
  Population Mitotic Cells (%): 0% and 22%
  Population Normal (%): 100%
  Population Pyknosed Nuclei (%): 4% and 12%
  Population Tubulin-Different-Phenotype (%): 70% and 87%
[2]
  Population Apoptotic (%): 75%
  Population Fragmented Nuclei (%): 9% and 3%
  Population Healthy Nuclei (%): 61% and 65%
  Population Hoechst High Intensity Objects (%): 0%
  Population Membrane Permeable-Phenotype (%): 15% and 21%
  Population Mitochondria Different-Phenotype (%): 23% and 18%
  Population Mitotic Cells (%): 25% and 24%
  Population Normal (%): 100%
  Population Pyknosed Nuclei (%): 28% and 31%
  Population Tubulin-Different-Phenotype (%): 76% and 43%
[3]
  Population Apoptotic (%): 33% and 86%
  Population Healthy Nuclei (%): 60% and 83%
  Population Hoechst High Intensity Objects (%): 0%
  Population Membrane Permeable-Phenotype (%): 3% and 1%
  Population Mitochondria Different-Phenotype (%): 3% and 0%
  Population Normal (%): 100%
  Population Pyknosed Nuclei (%): 6% and 9%
  Population Tubulin-Different-Phenotype (%): 66% and 90%
[4]
  Population Apoptotic (%): 92% and 85%
  Population Fragmented Nuclei (%): 15% and 10%
  Population Healthy Nuclei (%): 26% and 35%
  Population Hoechst High Intensity Objects (%): 4% and 1%
  Population Membrane Permeable-Phenotype (%): 41% and 23%
  Population Mitochondria Different-Phenotype (%): 41% and 38%
  Population Mitotic Cells (%): 7% and 14%
  Population Normal (%): 95% and 98%
  Population Pyknosed Nuclei (%): 58% and 53%
  Population Tubulin-Different-Phenotype (%): 91% and 61%
[5]
  Population Apoptotic (%): 37% and 75%
  Population Fragmented Nuclei (%): 18% and 6%
  Population Healthy Nuclei (%): 69% and 86%
  Population Hoechst High Intensity Objects (%): 0%
  Population Membrane Permeable-Phenotype (%): 4% and 1%
  Population Mitochondria Different-Phenotype (%): 2% and 1%
  Population Mitotic Cells (%): 62% and 24%
  Population Normal (%): 100%
  Population Pyknosed Nuclei (%): 12% and 7%
  Population Tubulin-Different-Phenotype (%): 68% and 91%
[6]
  Population Apoptotic (%): 96% and 95%
  Population Healthy Nuclei (%): 11% and 9%
  Population Hoechst High Intensity Objects (%): 10% and 2%
  Population Membrane Permeable-Phenotype (%): 100% and 92%
  Population Mitochondria Different-Phenotype (%): 100% and 53%
  Population Mitotic Cells (%): 3% and 4%
  Population Normal (%): 89% and 97%
  Population Pyknosed Nuclei (%): 67% and 84%
  Population Tubulin-Different-Phenotype (%): 100% and 84%

## CCCN(CCc1cccs1)[C@H]1CCc2c(O)cccc2C1 [ROTIGOTINE]
[1]
  Population Apoptotic (%): 46% and 66%
  Population Fragmented Nuclei (%): 6% and 13%
  Population Healthy Nuclei (%): 84% and 76%
  Population Hoechst High Intensity Objects (%): 0%
  Population Mitochondria Different-Phenotype (%): 0%
  Population Mitotic Cells (%): 53% and 33%
  Population Normal (%): 100%
  Population Pyknosed Nuclei (%): 9% and 10%
  Population Tubulin-Different-Phenotype (%): 86% and 34%
  Total Cell Count: 30
[2]
  Population Apoptotic (%): 62% and 50%
  Population Healthy Nuclei (%): 84% and 60%
  Population Hoechst High Intensity Objects (%): 0%
  Population Membrane Permeable-Phenotype (%): 4% and 13%
  Population Mitochondria Different-Phenotype (%): 1% and 0%
  Population Mitotic Cells (%): 37% and 50%
  Population Normal (%): 100%
  Population Pyknosed Nuclei (%): 11% and 15%
[3]
  Population Apoptotic (%): 57% and 80%
  Population Fragmented Nuclei (%): 1% and 6%
  Population Healthy Nuclei (%): 89% and 82%
  Population Hoechst High Intensity Objects (%): 0%
  Population Membrane Permeable-Phenotype (%): 2%
  Population Mitochondria Different-Phenotype (%): 0%
  Population Mitotic Cells (%): 42% and 20%
  Population Normal (%): 100%
  Population Pyknosed Nuclei (%): 8% and 10%
  Population Tubulin-Different-Phenotype (%): 88% and 39%
[4]
  Population Apoptotic (%): 48% and 66%
  Population Healthy Nuclei (%): 83% and 75%
  Population Hoechst High Intensity Objects (%): 0%
  Population Membrane Permeable-Phenotype (%): 0% and 9%
  Population Mitochondria Different-Phenotype (%): 1% and 2%
  Population Mitotic Cells (%): 51% and 33%
  Population Normal (%): 100%
  Population Pyknosed Nuclei (%): 13% and 10%
  Population Tubulin-Different-Phenotype (%): 62% and 46%
[5]
  Population Apoptotic (%): 35% and 83%
  Population Healthy Nuclei (%): 90% and 76%
  Population Hoechst High Intensity Objects (%): 0% and 1%
  Population Membrane Permeable-Phenotype (%): 1% and 6%
  Population Mitochondria Different-Phenotype (%): 0% and 4%
  Population Normal (%): 99% and 98%
  Population Pyknosed Nuclei (%): 6% and 9%
  Population Tubulin-Different-Phenotype (%): 93% and 35%
[6]
  Population Apoptotic (%): 66% and 57%
  Population Fragmented Nuclei (%): 8% and 2%
  Population Healthy Nuclei (%): 75% and 90%
  Population Hoechst High Intensity Objects (%): 0%
  Population Membrane Permeable-Phenotype (%): 6% and 1%
  Population Mitochondria Different-Phenotype (%): 3% and 0%
  Population Mitotic Cells (%): 33% and 42%
  Population Normal (%): 100% and 99%
  Population Pyknosed Nuclei (%): 15% and 6%
  Population Tubulin-Different-Phenotype (%): 62% and 78%
